Test results taken from ChEMBL document CHEMBL3616430, “Discovery, synthesis and biochemical profiling of purine-2,6-dione derivatives as inhibitors of the human poly(A)-selective ribonuclease Caf1” (Bioorg Med Chem Lett, 2015).
The source made the active and inactive calls. The calls are words filed in the database; no cut-off is given here.

Molecular target: CCR4-NOT transcription complex subunit 6 (Homo sapiens) (UniProt Q9ULM6)
Experiment: Inhibition of Ccr4 (unknown origin) at 3 uM by fluorescence-based assay
Method in brief: (§1)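 Fluorescence-based ribonuclease activity assay with Ccr4, using one compound concentration per reaction (30, 10 or 3 μM, as in each line). The reactions compared were a no-enzyme control, a complete reaction with enzyme, and a complete reaction plus compound. Data are shown with standard deviation error bars.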

Sequence of CCR4-NOT transcription complex subunit 6 (Homo sapiens) (Q9ULM6 whole entry, one chain of several): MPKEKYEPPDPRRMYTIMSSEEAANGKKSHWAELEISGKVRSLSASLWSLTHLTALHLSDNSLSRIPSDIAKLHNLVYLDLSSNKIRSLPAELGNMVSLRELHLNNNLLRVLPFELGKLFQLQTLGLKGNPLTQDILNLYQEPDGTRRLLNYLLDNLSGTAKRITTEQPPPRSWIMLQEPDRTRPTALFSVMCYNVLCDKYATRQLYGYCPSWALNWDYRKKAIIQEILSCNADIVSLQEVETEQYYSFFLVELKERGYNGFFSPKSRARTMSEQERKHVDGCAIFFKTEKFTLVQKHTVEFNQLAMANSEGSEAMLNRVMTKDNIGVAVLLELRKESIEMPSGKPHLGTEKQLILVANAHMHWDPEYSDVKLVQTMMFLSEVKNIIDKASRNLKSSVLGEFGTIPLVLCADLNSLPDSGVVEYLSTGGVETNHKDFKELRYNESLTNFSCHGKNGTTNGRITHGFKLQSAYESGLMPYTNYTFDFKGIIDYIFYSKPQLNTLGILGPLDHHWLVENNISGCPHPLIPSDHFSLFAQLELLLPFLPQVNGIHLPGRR

inhibition, inactive:
CN(C)CCCn1c(=O)n(O)c(=O)c2c1ncn2CCc1ccccc1
CC(C)CCCn1c(=O)n(O)c(=O)c2c1ncn2CCc1ccccc1

Molecular target: CCR4-NOT transcription complex subunit 6 (Homo sapiens) (UniProt Q9ULM6)
Experiment: Inhibition of Ccr4 (unknown origin) at 10 uM by fluorescence-based assay
Method in brief: as §1

inhibition, inactive:
O=c1[nH]c2ncn(CCc3ccccn3)c2c(=O)n1O
O=c1[nH]c2ncn(CCc3ccccc3)c2c(=O)n1O
O=c1[nH]c2ncn(CCOc3ccccc3)c2c(=O)n1O
O=c1[nH]c2ncn(CCc3cccs3)c2c(=O)n1O

Molecular target: CCR4-NOT transcription complex subunit 6 (Homo sapiens) (UniProt Q9ULM6)
Experiment: Inhibition of Ccr4 (unknown origin) at 30 uM by fluorescence-based assay
Method in brief: as §1

inhibition, inactive:
O=c1[nH]c2ncn(Cc3ccccn3)c2c(=O)n1O
O=c1[nH]c2ncn(Cc3cccnc3)c2c(=O)n1O
CCn1c(=O)n(O)c(=O)c2c1ncn2CCc1ccccc1
O=c1[nH]c2ncn(Cc3ccccc3)c2c(=O)n1O
O=c1c2c(ncn2CCc2ccccc2)n(CCCc2ccccc2)c(=O)n1O
Cn1c(=O)n(O)c(=O)c2c1ncn2CCc1ccccc1
CCCCCCCCCn1c(=O)n(O)c(=O)c2c1ncn2CCc1ccccc1
O=c1[nH]c2ncn(C3CCCCC3)c2c(=O)n1O
O=c1[nH]c2ncn(Cc3ccncc3)c2c(=O)n1O
CCCCCn1c(=O)n(O)c(=O)c2c1ncn2CCc1ccccc1
